Here are results for 5 molecules from publication PMC12257578 (Drug Development Research, 2025).

Where two headings read alike, the source gives them in different places.

The test system of data set [1] is Leishmania donovani strain 9515 promastigotes. As to the kind of experiment: Antipromastigote resazurin assay, L. donovani. The format is cell-based. The note with it: read-out: Antipromastigote activity IC50. A digest of the protocol: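 L. donovani strain 9515 (MHOM/IN/95/9515) promastigotes were kept at 26°C in supplemented M199 with 10% FBS, pH 7.3–7.4. Log-phase cells were seeded at 1.25 × 10^6 cells/mL with seven two-fold dilutions of test compound. […] After 48 h at 26°C, 0.01% resazurin in PBS was added for 24 h in the dark. IC50 came from absorbance.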
Background: Resazurin is reduced to fluorescent resorufin, in cell work by metabolically active cells.

In data set [2] the test system is Leishmania donovani strain 9515 intramacrophage amastigotes. As to the kind of experiment: Intramacrophage antileishmanial assay. The format is cell-based.
A short description of data set [3]: Animal cytotoxicity, CCK-8 assay in MDBK cells. The note with it: bovine. It is filed as cell-based, bovine. A digest of the protocol: (§1)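 MDBK bovine kidney cells at 10 000 cells/mL were exposed to two-fold serial dilutions of test compound for 72 h at 37°C, 5% CO2, humidified. CCK-8 reagent was then added, followed by a further 4 h incubation. Absorbance was read and CC50 derived, reported as mean ± SD of three biological replicates.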
In general terms: Tetrazolium dyes change colour on reduction, which living cells bring about.

For data set [4], the system named is T. congolense strain IL3000. As to the kind of experiment: Antitrypanosomal Cell-TiterGlo assay, T. congolense. The following applies: read-out: Antitrypomastigote activity IC50 ± SD. It is filed as cell-based, Trypanosoma congolense.
The subject of data set [5] is T. equiperdum strain IVM‐t1. Kind of data set: Antitrypanosomal Cell-TiterGlo assay, T. equiperdum. It is filed as cell-based, Trypanosoma equiperdum. The following applies: read-out: Antitrypomastigote activity IC50 ± SD.
Data set [6] has as its system human colorectal adenocarcinoma (CaCO2) cells. The note with it: ref Tshiluka et al. [2023]; Tshiluka et al. [2025]; cited from earlier work.
Data set [7] concerns Trypanosoma brucei brucei GUTat3.1. As to the kind of experiment: Antitrypanosomal Cell-TiterGlo assay, T.b. brucei. It is filed as cell-based. The following applies: read-out: Antitrypomastigote activity IC50 ± SD. In short, it runs like this: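 Blood-stage T. b. brucei GUTat3.1 at 2500 cells/mL was first screened at 0.25 and 25 µg/mL. […] Plates ran 72 h, then CellTiter-Glo was added, shaken 2 min and held 10 min at room temperature for lysis. IC50 came from bioluminescence, mean ± SD of three biological replicates.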

The test system of data set [8] is L. major strain NIH S promastigotes. As to the kind of experiment: Antipromastigote resazurin assay, L. major. The format is cell-based. The note with it: Leishmania major, read-out: Antipromastigote activity IC50.
Data set [9] has as its system L. major strain NIH S intramacrophage amastigotes. Kind of data set: Intramacrophage antileishmanial assay. The format is cell-based. The following applies: Leishmania major.
For data set [10], the system named is Madin‐Darby bovine kidney (MDBK) cell line. As to the kind of experiment: Animal cytotoxicity, CCK-8 assay in MDBK cells. It is filed as cell-based. The note with it: read-out: Cytotoxicity CC50 ± SD MDBK, 72 h. In short, it runs like this: as §1
Data set [11] deals with T. brucei gambiense strain IL1922. As to the kind of experiment: Antitrypanosomal Cell-TiterGlo assay, T.b. gambiense. It is filed as cell-based, Trypanosoma brucei gambiense. The note with it: read-out: Antitrypomastigote activity IC50 ± SD; Tbg IL1922, 72 h.
Data set [12] can be described thus: General cytotoxicity, resazurin assay in Vero cells. The format is cell-based. The note with it: African green monkey. A digest of the protocol:
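Vero cells at 60,000 cells/mL were pre-incubated 24 h, then treated with a two-fold dilution series starting from 100 μM test compound for 72 h. […] Emetine served as control.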

The mark [13] stands for this setting: 24 h, read-out: Static anti‐amastigote activity IC50.
Where [14] appears, read: 72 h, read-out: Cidal anti‐amastigote activity IC50.

A word on the IC50: it is the concentration that inhibits the measured activity by half. On to `C[C@@H]1[C@H](O)[C@@H](C)/C=C/C=C/C=C/C=C/C=C/C=C/C=C/[C@H](O[C@@H]2O[C@H](C)[C@@H](O)[C@H](N)[C@@H]2O)C[C@@H]2O[C@](O)(C[C@@H](O)C[C@@H](O)[C@H](O)CC[C@@H](O)C[C@@H](O)CC(=O)O[C@H]1C)C[C@H](O)[C@H]2C(=O)O` [AMB, Amphotericin B], for which the IC50 in data set [1] turned out to be 0.02 ± 0.009 µM; in data set [2] (setting [13]), 0.05 µM.

What is called CC50 is the concentration giving 50% cytotoxicity. In turn, `CCC[C@H](NC(=O)CN1C(=O)SC(=Cc2ccc3c(c2)OCO3)C1=O)C(=O)OCC` [Compound 8, Ethyl {2-[5-(benzo[d] [1,3]dioxol-5-ylmethylene)-2,4-dioxothiazolidin-3-yl]acetyl}norvalinate] came in with a CC50 at 72 h in [3] of 97.1 ± 9.3 µM. Further, the IC50 in data set [4] (Trypanosoma congolense, 72 h) was more than 58 µM; in data set [5] (Trypanosoma equiperdum, 72 h), more than 58 µM; in [1], 85.86 ± 0.39 µM; in data set [2] (setting [13]), more than 10 µM; in data set [2] (setting [14]), more than 10 µM; in data set [7] (Trypanosoma brucei, 72 h) it was more than 58 µM. Also, the IC50 in [8] is more than 100 µM; in data set [9] (setting [13]) it was more than 10 µM; in data set [9] (setting [14]), more than 10 µM. The “Toxicity on CaCO2 (Caco‐2) cells in words” value in [6] was “reduced cell viability”.

Consider `N=C(N)c1ccc(N=NNc2ccc(C(=N)N)cc2)cc1` [Diminazene aceturate, diminazene aceturate], for which the CC50 in data set [10] is more than 355 µM. Further, the IC50 worked out at 0.09 µM in data set [4] (Tc IL3000, 72 h); 0.022 ± 0.002 µM in [5] (Teq IVM‐t1, 72 h); 0.068 µM in data set [7] (Tbb GuTat3.1, 72 h); 0.011 µM in [11].

As for `CC[C@H]1CN2CCc3cc(OC)c(OC)cc3[C@@H]2C[C@@H]1C[C@H]1NCCc2cc(OC)c(OC)cc21` [Em, Emetine], half-maximal cytotoxicity in data set [12] (CC50 at 72 h) was put at 0.08 ± 0.009 µM.

As to `Cc1ccc(C(=O)Nc2ccc(S(=O)(=O)O)c3cc(S(=O)(=O)O)cc(S(=O)(=O)O)c23)cc1NC(=O)c1cccc(NC(=O)Nc2cccc(C(=O)Nc3cc(C(=O)Nc4ccc(S(=O)(=O)O)c5cc(S(=O)(=O)O)cc(S(=O)(=O)O)c45)ccc3C)c2)c1` [Suramin, suramin], the CC50 at 72 h in [3] was more than 70 µM. For the same molecule, the IC50 in [7] (Trypanosoma brucei, 72 h) was found to be 0.07 ± 0.02 µM.
